Screening data (PubChem)
UPR CHOP act: activators of apoptotic arm of unfolded protein response (CHOP); CHO-CHOP luciferase reporter, UPR activation, luminescence; percent of tunicamycin response over DMSO baseline; activation, % at 10 µM; 0.34% of 330,000 active; AID 449763;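 active = at 10 µM dose, activation of 40% or more, normalized to positive control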
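System: CHO-CHOP luciferase reporter cell line; amount: 500 cells/well; buffer or medium: F12 medium containing 10% fetal bovine serum; incubation: 6 h compound exposure at 37 °C after overnight seeding; measured by: luciferase luminescence after 10 min with Steady-Glo reagent; evaluation: % reporter activation, DMSO baseline versus tunicamycin full activation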
Tb MetRS inh: Trypanosoma brucei MetRS inhibition; purified T. brucei MetRS, ATP depletion, Kinase-Glo luminescence; inhibition, % at 11.9 µM; 0.4% of 360,000 active;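 active = inhibition above a per-plate cutoff of the control wells' mean inhibition plus 3 SD, cut at about 5.5% in these data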
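Material: parasite MetRS enzyme / Replication: singlicate, one well per compound / Signal: luminescence of leftover ATP / Schedule: 2 h aminoacylation at 25 °C after 15 min preincubation / Medium: HEPES-MgCl2-KCl buffer plus DTT, spermine, BSA, pyrophosphatase / Doses: 11.9 µM single point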
CHOP inhibitor: inhibitors of CHOP induction in ER stress response; 3.8% of 220,000 active; AID 2732; inhibition, % at 10 µM; CHO-K1 CHOP-promoter luciferase, tunicamycin-induced, 15-18 h;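 active = compounds that reduced the stress-induced luciferase reporter signal by more than about 70% of percent inhibition, limit read from the data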
V-ATPase pHluor: regulators of yeast V-ATPase proton transport. S. cerevisiae, pHLuorin cytosolic pH fluorescence. response, % at 10 µM. AID 504577. 0.37% of 350,000 active; in the data active = response mostly above about 7.3%, no sharp cut-off; inactive = mostly below about 5.4%; note: actives read high
XBP1 UPR activ: activators of adaptive arm of unfolded protein response (XBP1); CHO-XBP1 luciferase reporter, IRE1-XBP1 UPR activation, luminescence; percent of tunicamycin response, DMSO as zero; activation, % at 20 µM; 0.33% of 330,000 active;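 active = versus positive control, 20 µM dose yields 30% or more activation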
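Material: CHO cell line with stable XBP1 luciferase reporter; schedule: 16-18 h cell attachment at 37 °C, then 6 h compound exposure; signal: glow luminescence from Steady-Glo reagent; medium: serum-containing F12 medium, 10% FBS; benchmarks: tunicamycin 10 µg/mL and vehicle-only wells; read-out: percent activation relative to tunicamycin reference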
CHOP confirm: confirmation of CHOP induction inhibitors; shares compounds with CHOP inhibitor; inhibition, % at 10 µM; CHO-CHOP promoter luciferase reporter, tunicamycin-induced, luminescence; 45% of 2,100 active;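 active = mean of three repeat readings of reporter signal inhibition above a set limit, cut at about 70% in these data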
Of the large screens only hits and unclear results are named; the others gave an inactive call (follow-up assays come after a bar, where shown). Shown is part of a subset that was picked to be rich in hits.

CC1=NN(c2nc(-c3ccc(C)cc3)cs2)C(=O)C1N=Nc1ccccc1O (stereo not drawn)	CHOP inhibitor 106.5 | CHOP confirm 76.8
COc1ccc(/C(=N/O)C(C)(C)NO)cc1	CHOP inhibitor 99 | CHOP confirm inactive
COc1ccc(OC)c(NC(=O)c2nc(S(=O)(=O)Cc3ccccc3)ncc2Cl)c1	none (no result: CHOP inhibitor)
CC(=O)Nc1cccc(-c2csc(C(C)(NC(C)=O)c3ccccc3)n2)c1 (stereo not drawn)	none (no result: UPR CHOP act, CHOP inhibitor, V-ATPase pHluor, XBP1 UPR activ)
CC(C)(C)C(=O)Nc1ccc(-c2nc3ccccc3c(=O)o2)cc1	CHOP inhibitor 105 | CHOP confirm 90
CCN(C(=O)c1ccco1)c1nnc(-c2cccnc2)s1	none (no result: CHOP inhibitor)
Cc1nnc(Sc2cc(NCCO)c([N+](=O)[O-])c3nonc23)s1	CHOP inhibitor 98 (no result: UPR CHOP act, XBP1 UPR activ) | CHOP confirm inactive
COc1ccc(OC)c(NC(=O)c2cc(-c3cc(C)ccc3O)n[nH]2)c1	none (no result: CHOP inhibitor)
COc1ccc(/C=C/C(=O)Nc2ccc(OC)cc2[N+](=O)[O-])cc1	none
CCOC(=O)C1CCCCN1Cc1ccc(F)c(Br)c1 (stereo not drawn)	CHOP inhibitor 106 | CHOP confirm inactive
COCCCn1c(=S)[nH]c2sc3c(c2c1=O)CCCS3	none
Cc1cc(OCC(=O)NNC(=S)NC(=O)c2ccc(Br)o2)ccc1Cl	none (no result: CHOP inhibitor)
O=C1NC[C@@H](Cc2cccc3ccccc23)N(CCc2cc(C(F)(F)F)cc(C(F)(F)F)c2)C1=O	CHOP inhibitor 97.0 | CHOP confirm 133.1
Oc1ccccc1-c1cc(-c2ccccc2Cl)[nH]n1	CHOP inhibitor 98.8 | CHOP confirm inactive
CCN1C(=O)C(CC(=O)Nc2ccc(F)cc2)N(Cc2ccco2)C1=S (stereo not drawn)	none
CCN(C(=O)c1cc2c(=O)[nH]c3ccc(C)cc3c2s1)c1ccccc1F	none
COc1ccc(OCc2nnc(NC(=O)Nc3ccc(F)cc3)s2)cc1	CHOP inhibitor 101 | CHOP confirm inactive
Cc1csc(SCC(=O)Nc2ccc3[nH]c(=O)[nH]c3c2)n1	none (no result: CHOP inhibitor)
CC(C)(C)c1ccc(O)c(N=Cc2cc(Br)ccc2O)c1	CHOP inhibitor 98 | CHOP confirm 112
Cn1c(-c2ccccc2)c(C(=O)CCl)c2ccccc21	CHOP inhibitor 108 (no result: UPR CHOP act, XBP1 UPR activ) | CHOP confirm inactive
CCCn1c(SCC(=O)Nc2cc(C(=O)O)ccc2C)nc2sc3c(c2c1=O)CCC3	none (no result: CHOP inhibitor)
CCc1ccc(/C=C2\SC(=S)N(CCCC(=O)Nc3cc(C)on3)C2=O)cc1	none (no result: UPR CHOP act, CHOP inhibitor, XBP1 UPR activ)
CC(C)(C)C(=O)Nc1cccc(-c2nc3ccccc3c(=O)o2)c1	none
CCN(CC)C(=O)CCSc1nnc(-c2ccncc2)o1	none
CCCc1ccc(Oc2cn[nH]c2-c2ccc(O)cc2O)cc1	CHOP inhibitor 108 | CHOP confirm 120
O=C(NNC(=S)NC1CCCCC1)c1sc2ccccc2c1Cl	none
Cc1cc(C(=O)NNC(=S)NC(=O)/C=C/c2ccccc2Cl)n[nH]1	CHOP inhibitor 108.0 | CHOP confirm inactive
O=C(CCl)Nc1cn(-c2ccccc2)nc1-c1ccc(F)cc1	CHOP inhibitor 105 | CHOP confirm 100
Cc1cc(N2CCCCCC2)nc(-c2ccccc2O)n1	none
CCc1nc2c(OCC3COc4ccccc4O3)cccn2c1N(C)C(=O)c1cccs1 (stereo not drawn)	none (no result: UPR CHOP act, CHOP inhibitor, V-ATPase pHluor, XBP1 UPR activ)
Nc1cc2c(cc1C(=O)c1ccccc1)OCCO2	none
Cc1n[nH]c(C)c1CCc1nc2c3ccccc3nc(SCC(=O)Nc3ccccc3F)n2n1	CHOP inhibitor 98 | CHOP confirm inactive
C[C@H](NC(=O)c1nc[nH]c1C(=O)N[C@@H](Cc1ccccc1)C(=O)OC(C)(C)C)C(=O)OC(C)(C)C	CHOP inhibitor 97 | CHOP confirm 100
COc1cccc(CNC(=O)C2CCN(c3ncnc4c3nc3n4CCCCC3)CC2)c1	none (no result: CHOP inhibitor)
COc1ccc(C(O)c2nc(-c3cccc(O)c3)cs2)cc1 (stereo not drawn)	none (no result: UPR CHOP act, CHOP inhibitor, V-ATPase pHluor, XBP1 UPR activ)
COc1ccc(O)c(C(=O)CC(=O)c2ccc(F)cc2)c1	CHOP inhibitor 103 | CHOP confirm inactive
Cc1ccc(S(=O)(=O)N2CCN(C(=O)COC(=O)/C=C/c3cccc([N+](=O)[O-])c3)CC2)c(C)c1	none (no result: UPR CHOP act, CHOP inhibitor, XBP1 UPR activ)
O=C(Cc1ccc(Cl)c(Cl)c1)Nc1ccc2[nH]c(=O)[nH]c2c1	CHOP inhibitor 98 | CHOP confirm inactive
O=C1c2ccccc2C2N1CCCN2C(=O)c1sc2ccccc2c1Cl (stereo not drawn)	none (no result: UPR CHOP act, CHOP inhibitor, XBP1 UPR activ)
CC(C)N1CCCC(C)(C(=O)Nc2nccc3ccccc23)C1 (stereo not drawn)	none (no result: UPR CHOP act, CHOP inhibitor, V-ATPase pHluor, XBP1 UPR activ)
COc1ccc2nc(N3C(=O)CNC3=S)sc2c1	none
Cc1cc(-n2c(C)cc(C(=O)CN3C(=O)C(=O)N(C)C3=O)c2C)no1	none (no result: CHOP inhibitor)
CCN(CC)CCNC(=O)CCc1c(C)nc2c(c(C)nn2-c2ccc(C)c(C)c2)c1C	none (no result: CHOP inhibitor)
O=c1c(Br)c(Br)cnn1-c1ccccc1	CHOP inhibitor 106 (no result: UPR CHOP act, XBP1 UPR activ) | CHOP confirm 118
COc1ccc(NC(=O)/C(Cl)=C(/Cl)S(=O)(=O)Cc2ccc(C)cc2)cn1	none (no result: UPR CHOP act, CHOP inhibitor, XBP1 UPR activ) | CHOP confirm 118
O=C(NCc1ccccc1Cl)c1ccc(S(=O)(=O)Nc2cccc(C(F)(F)F)c2)cc1	CHOP inhibitor 98 | CHOP confirm 110
CC(C)=CCc1c(O)c(CC=C(C)C)c2c(c1O)C(=O)CC(c1ccc(O)cc1)O2 (stereo not drawn)	CHOP inhibitor 101 | CHOP confirm 73
CC(C)C[C@H](N)c1nnc(SCC(=O)Nc2ccc(Br)cc2)o1	none (no result: CHOP inhibitor)
COc1ccc(C)cc1CN(C)c1ccc(S(=O)(=O)N2CCN(C)CC2)cn1	none (no result: CHOP inhibitor)
COC(=O)[C@@]12C[C@@H](CC(=O)NCCC(C)C)C(=O)N(CCc3ccc(OC)c(OC)c3)C1=CCC(C)(C)C2	none (no result: UPR CHOP act, CHOP inhibitor, V-ATPase pHluor, XBP1 UPR activ)
Cc1nc2c(=O)n(C)c(=O)n(C)c2nc1Cl	CHOP inhibitor 109 (no result: UPR CHOP act, XBP1 UPR activ) | CHOP confirm 118
O=c1cc(N2CCCCC2)c(-c2ccccc2)nn1Cc1c(Cl)cccc1Cl	none
O=C(c1ccco1)N1CCCC(c2nc3c(nnn3Cc3c(Cl)cccc3Cl)c(=O)[nH]2)C1 (stereo not drawn)	none (no result: CHOP inhibitor)
Oc1cccc(/C=N/Nc2ncnc3c2ncn3Cc2ccccc2)c1	none
Cc1ccccc1NC(=O)CSc1nc(N)c(C#N)c(-c2cccs2)c1C#N	Tb MetRS inh 8.1, CHOP inhibitor 105 | CHOP confirm inactive
O=[N+]([O-])c1cc2oc3c(c2c(C=NCc2ccccc2)c1O)CCCC3	CHOP inhibitor 99 | CHOP confirm inactive
CNc1ccc(Br)cc(C(=O)/C=C/c2cccc(Cl)c2Cl)c1=O	CHOP inhibitor 101 (no result: UPR CHOP act, XBP1 UPR activ) | CHOP confirm inactive
CC(=O)Nc1ccc(NC(=O)C(Sc2ccccc2)c2ccccc2)cc1 (stereo not drawn)	none
